Data published in ChEMBL document CHEMBL4020703, “Epigallocatechin-3-gallate inhibits bacterial virulence and invasion of host cells” (Bioorg Med Chem, 2017).
Activity calls are given as the source filed them. No cut-off for these calls is given here.

What was measured:
[1] = test system: Salmonella enterica subsp. enterica serovar Typhimurium; assay: Inhibition of SPI-1 T3SS in Salmonella typhimurium assessed as reduction in SPI-1 T3SS substrates by measuring FliC protein level at 100 uM after 4 hrs by Coomassie staining based SDS-PAGE method
Summary of the method: (§1)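 Overnight S. Typhimurium cultures were diluted 1:30 into LB (10 g/L NaCl) and grown 4 h with or without compound. Culture supernatant (1 mL) was precipitated overnight at 4 °C with TCA (10% final). Pellets were spun at 14,000 rpm for 30 min, acetone-washed, and dried. Proteins were resolved on 4–20% SDS-PAGE, Coomassie-stained, and imaged.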

[2] = test system: Salmonella enterica subsp. enterica serovar Typhimurium; assay: Inhibition of SPI-1 T3SS in Salmonella typhimurium assessed as reduction in SPI-1 T3SS substrates by measuring FliD protein level at 100 uM after 4 hrs by Coomassie staining based SDS-PAGE method; summary of the method: as §1
[3] = test system: Salmonella enterica subsp. enterica serovar Typhimurium; assay: Inhibition of SPI-1 T3SS in Salmonella typhimurium assessed as reduction in SPI-1 T3SS substrates by measuring SipC protein level at 100 uM after 4 hrs by Coomassie staining based SDS-PAGE method; summary of the method: as §1
[4] = test system: Salmonella enterica subsp. enterica serovar Typhimurium; assay: Inhibition of SPI-1 T3SS in Salmonella typhimurium assessed as reduction in SPI-1 T3SS substrates by measuring SopB protein level at 100 uM after 4 hrs by Coomassie staining based SDS-PAGE method; summary of the method: as §1
[5] = test system: Salmonella enterica subsp. enterica serovar Typhimurium; assay: Inhibition of SPI-1 T3SS in Salmonella typhimurium assessed as reduction in SPI-1 T3SS substrates by measuring SipB protein level at 100 uM after 4 hrs by Coomassie staining based SDS-PAGE method; summary of the method: as §1
[6] = test system: Salmonella enterica subsp. enterica serovar Typhimurium; assay: Inhibition of SPI-1 T3SS in Salmonella typhimurium assessed as reduction in SPI-1 T3SS substrates by measuring SipA protein level at 100 uM after 4 hrs by Coomassie staining based SDS-PAGE method; summary of the method: as §1
[7] = test system: Salmonella enterica subsp. enterica serovar Typhimurium; assay: Inhibition of SPI-1 T3SS in Salmonella typhimurium assessed as reduction in SPI-1 T3SS substrates by measuring FliD protein level at 5 to 100 uM after 4 hrs by Coomassie staining based SDS-PAGE method; summary of the method: as §1
[8] = test system: Salmonella enterica subsp. enterica serovar Typhimurium; assay: Inhibition of SPI-1 T3SS in Salmonella typhimurium assessed as reduction in SPI-1 T3SS substrates by measuring FliC protein level at 5 to 100 uM after 4 hrs by Coomassie staining based SDS-PAGE method; summary of the method: as §1
[9] = test system: Salmonella enterica subsp. enterica serovar Typhimurium; assay: Inhibition of SPI-1 T3SS in Salmonella typhimurium assessed as reduction in SPI-1 T3SS substrates by measuring SipC protein level at 5 to 100 uM after 4 hrs by Coomassie staining based SDS-PAGE method; summary of the method: as §1
[10] = test system: Salmonella enterica subsp. enterica serovar Typhimurium; assay: Inhibition of SPI-1 T3SS in Salmonella typhimurium assessed as reduction in SPI-1 T3SS substrates by measuring SopB protein level at 5 to 100 uM after 4 hrs by Coomassie staining based SDS-PAGE method; summary of the method: as §1
[11] = test system: Salmonella enterica subsp. enterica serovar Typhimurium; assay: Inhibition of SPI-1 T3SS in Salmonella typhimurium assessed as reduction in SPI-1 T3SS substrates by measuring SipB protein level at 5 to 100 uM after 4 hrs by Coomassie staining based SDS-PAGE method; summary of the method: as §1
[12] = test system: Salmonella enterica subsp. enterica serovar Typhimurium; assay: Inhibition of SPI-1 T3SS in Salmonella typhimurium assessed as reduction in SPI-1 T3SS substrates by measuring SipA protein level at 5 to 100 uM after 4 hrs by Coomassie staining based SDS-PAGE method; summary of the method: as §1
HeLa [13] = assay: Inhibition of SPI-1 T3SS in Salmonella typhimurium infected in human HeLa cells assessed as reduction in bacterial invasion at 100 uM after 30 mins by immunofluorescence analysis; format: cell-based; conditions: Salmonella enterica subsp. enterica serovar Typhimurium
Summary of the method: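 HeLa cells on glass coverslips were infected and stained as for the flow protocol (MOI 10, 30 min, gentamicin chase, anti-Salmonella serum/AlexaFluor 488), with nuclei counterstained by TOPRO-3. Extracellular bacteria were imaged without permeabilisation or gentamicin.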

HeLa [14] = assay: Inhibition of SPI-1 T3SS in Salmonella typhimurium infected in human HeLa cells assessed as reduction in bacterial invasion at 100 uM after 30 mins by flow cytometry; format: cell-based; conditions: Salmonella enterica subsp. enterica serovar Typhimurium
Summary of the method: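 Strain IR715 was pre-grown 4 h in LB (1/33 dilution) with compound or DMSO, then added to HeLa cells (DMEM/10% FBS) at MOI 10 with compound. Plates were spun 5 min at 1000×g, infected 30 min at 37 °C, then given gentamicin 100 ug/mL for 30 min. Cells were fixed, saponin-permeabilised, stained with anti-Salmonella serum plus AlexaFluor 488 secondary, and 30,000 cells counted. Values normalised to DMSO; triplicate.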

Salmonella typhimurium [15] = assay: Effect on growth of Salmonella typhimurium at 100 uM; conditions: salmonella enterica subsp. enterica serovar typhimurium
Salmonella typhimurium [16] = assay: Effect on SopE2-CPG2-HA fusion protein expression expressed in Salmonella typhimurium using Glu-CyFur as substrate at 0.39 to 100 uM after 4 hrs by fluorescence assay; format: ADME; conditions: salmonella enterica subsp. enterica serovar typhimurium
Summary of the method: (§2)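 SopE2-CPG2-HA reporter strain grown overnight at 37 °C in LB (10 g/L NaCl) with 50 μg/mL ampicillin, diluted 1:30, then grown 4 h with compound or DMSO/H2O control (<1% of volume). Bacterial lysates were examined for reporter level.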

Salmonella typhimurium [17] = assay: Effect on SopE2-CPG2-HA fusion protein expression expressed in Salmonella typhimurium at 0.39 to 100 uM after 4 hrs by Western blot method; format: ADME; conditions: salmonella enterica subsp. enterica serovar typhimurium; summary of the method: as §2
[18] = Inhibition of SPI-1 T3SS in Salmonella typhimurium expressing SopE2-CPG2-HA fusion protein assessed as reduction in type 3 protein secretion using Glu-CyFur as substrate after 4 hrs by fluorescence assay; set-up: species or system Salmonella enterica subsp. enterica serovar Typhimurium
Summary of the method: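 Reporter strain was grown 4 h at 37 °C with compound after a 1:30 dilution, and OD600 was checked. Culture supernatant was mixed with 50 mM Tris, 0.1 mM ZnCl2, pH 7.4, 0.1% Brij-97 and 10 μM Glu-CyFur. Fluorescence (ex 563/em 610 nm) was read kinetically for 2 h. Inhibition came from the rate versus DMSO/H2O control, and IC50 from an exponential decay fit.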

Structure (SMILES) | inhibition [1] | inhibition [2] | inhibition [3] | inhibition [4] | inhibition [5] | inhibition [6] | inhibition [7] | inhibition [8] | inhibition [9] | inhibition [10] | inhibition [11] | inhibition [12] | inhibition (HeLa [13]) | inhibition (HeLa [14]) | Activity (Salmonella typhimurium [15]) | Activity (Salmonella typhimurium [16]) | Activity (Salmonella typhimurium [17]) | IC50 [18] [nM]
O=c1cc(-c2ccccc2)oc2cc(O)cc(O)c12 | inactive | inactive | inactive | inactive | inactive | inactive | – | – | – | – | – | – | – | – | – | – | – | –
O=c1cc(-c2ccccc2)oc2cc(O)c(O)c(O)c12 | – | – | – | – | – | – | Active | Active | Active | Active | Active | Active | – | – | – | – | – | –
O=C(N/N=C/c1cc(Br)cc(Br)c1O)c1ccc([N+](=O)[O-])cc1 | – | – | – | – | – | – | Active | Active | Active | Active | Active | Active | – | – | – | – | – | –
O=C(O[C@@H]1Cc2c(O)cc(O)cc2O[C@@H]1c1ccc(O)c(O)c1)c1cc(O)c(O)c(O)c1 | – | – | – | – | – | – | Active | Active | Dose-dependent effect | Dose-dependent effect | Dose-dependent effect | Dose-dependent effect | – | – | – | – | – | –
O=C(O[C@@H]1Cc2c(O)cc(O)cc2O[C@@H]1c1cc(O)c(O)c(O)c1)c1cc(O)c(O)c(O)c1 [EPIGALOCATECHIN GALLATE] | – | – | – | – | – | – | Active | Active | Dose-dependent effect | Dose-dependent effect | Dose-dependent effect | Dose-dependent effect | Active | Active | Non-Toxic | Non-Toxic | Non-Toxic | 2150
